From article PMC7558257 (Acta Pharmaceutica Sinica. B, 2020) come the findings set out here.

Where only a bound is given, the exact number is not on record here.

In experiment [1] the target is Human dihydroorotate dehydrogenase (DHODH) (Homo sapiens, UniProt Q02127). Kind of experiment: In vitro DHODH enzyme inhibition assay. To be noted: for inhibition at 10 µM: read-out: Inhibition (%) at 10 μmol/L; for potency loss relative to naphthyl compound 24: vs. 24. The class given is biochemical.
The test system of experiment [2] is collagen-induced arthritis (CIA) in Wistar rats. The experiment can be described thus: Collagen-induced arthritis. The class given is in vivo. The following applies: orally once a day for 28 days; methotrexate 0.3 mg/kg, 54 at 10 and 30 mg/kg. The method in brief: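 Adult male Wistar rats (130–150 g) were immunized with emulsified bovine type II collagen on Days 1 and 7. Dosing was oral, once daily for 28 days, with 0.5% CMC-Na vehicle. Arthritis was scored 0–4 daily, blinded. Body weight was taken every 3 days, plus hind-paw volume and terminal joint histopathology. Data are mean ± SEM.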

Sequence of Human dihydroorotate dehydrogenase (DHODH) (Q02127 whole entry): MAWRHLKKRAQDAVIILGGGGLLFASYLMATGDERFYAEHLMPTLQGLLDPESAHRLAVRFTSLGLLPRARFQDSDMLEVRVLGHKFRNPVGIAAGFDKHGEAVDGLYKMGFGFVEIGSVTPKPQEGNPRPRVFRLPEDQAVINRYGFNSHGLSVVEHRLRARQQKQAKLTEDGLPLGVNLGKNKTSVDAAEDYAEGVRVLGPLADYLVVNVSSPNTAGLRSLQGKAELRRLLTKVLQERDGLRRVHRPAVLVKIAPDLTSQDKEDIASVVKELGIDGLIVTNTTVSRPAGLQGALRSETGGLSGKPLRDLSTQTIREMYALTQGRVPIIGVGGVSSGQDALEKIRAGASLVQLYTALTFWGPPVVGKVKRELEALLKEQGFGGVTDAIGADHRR

As for `C/C(=C\c1ccc2ccccc2c1)C(=O)Nc1ccc(Br)cc1C(=O)O` [Compound 45], in experiment [1], the IC50 (commonly the concentration at which inhibition is half-maximal) is 1.82 ± 0.02 µM and the inhibition at 10 µM was 80.8%.
Take `O=C(COc1ccc2ccccc2c1)Nc1ccccc1C(=O)O` [Compound 36]: in experiment [1], the IC50 stood at 1.87 ± 0.048 µM and the inhibition at 10 µM is 76.1%.
Take `C/C(=C\c1ccc2ccccc2c1)C(=O)Nc1ccccc1C(N)=O` [Compound 51]: in experiment [1], the IC50 was 5.35 ± 0.172 µM and the inhibition at 10 µM was 66.9%.
Take `COc1ccc(NC(=O)/C(C)=C/c2ccc3ccccc3c2)c(C(=O)O)c1` [Compound 47]: in experiment [1], the IC50 is above 10 µM and the inhibition at 10 µM was 48.2%.
On to `O=C(COc1ccc([N+](=O)[O-])cc1)Nc1ccccc1C(=O)O` [Compound 9, 2-(2-(4-Nitrophenoxy)acetamido)benzoic acid], for which, in experiment [1], the inhibition at 10 µM was found to be 45.3%.
As to `CN(Cc1cnc2nc(N)nc(N)c2n1)c1ccc(C(=O)N[C@@H](CCC(=O)O)C(=O)O)cc1` [methotrexate, reference compound], the “volumes of paws in CIA rats compared to model rats” value in experiment [2] is “significantly decreased”.
Take `C/C(=C\c1cc2ccccc2cn1)C(=O)Nc1ccccc1C(=O)O` [Compound 31]: in experiment [1], it took 0.646 ± 0.009 µM to reach half-maximal inhibition (IC50), the inhibition at 10 µM stood at 87.4% and the “potency loss relative to naphthyl compound 24” value is recorded as 8 fold.
For the compound `C/C(=C\c1ccc(Oc2ccccc2)cc1)C(=O)Nc1ccccc1C(=O)O` [Compound 34], in experiment [1], the midpoint of inhibition, the IC50, lay at 0.63 ± 0.014 µM and the inhibition at 10 µM is 90.4%.
Regarding `C/C(=C\c1ccc2ccccc2c1Br)C(=O)Nc1ccccc1C(=O)O` [Compound 30], in experiment [1], the IC50 turned out to be 0.058 ± 0.001 µM and the inhibition at 10 µM turned out to be 90.2%.
In the case of `C/C(=C\c1ccc2cc(Br)ccc2c1)C(=O)Nc1ccccc1C(=O)O` [Compound 26], in experiment [1], the IC50 turned out to be 0.448 ± 0.008 µM and the inhibition at 10 µM was 85.4%.
`COC(=O)c1ccccc1NC(=O)/C(C)=C/c1ccc2ccccc2c1` [Compound 52, Methyl (E)-2-(2-methyl-3-(naphthalen-2-yl)acrylamido)benzoate]: in experiment [1], the “DHODH inhibition, result in words” value is “completely inactive”; the IC50 is above 10 µM; the inhibition at 10 µM was determined as 29.6%.
`C/C(=C\c1ccc2ccccc2c1)C(=O)Nc1ccc(C(F)(F)F)cc1C(=O)O` [Compound 48]: in experiment [1], half-maximal inhibition (IC50) required 0.874 ± 0.005 µM and the inhibition at 10 µM is 87.4%.
The corresponding values for `CC(C)(Oc1ccc2ccccc2c1)C(=O)Nc1ccccc1C(=O)O` [Compound 37, 2-(2-Methyl-2-(naphthalen-2-yloxy)propanamido)benzoic acid] are above 10 µM and 20.3%.
`O=C(COc1ccccc1)Nc1ccccc1C(=O)O` [Compound 10]: in experiment [1], the inhibition at 10 µM worked out at 31.7%.
On to `C/C(=C\c1ccc2ccccc2c1)C(=O)Nc1cc(F)ccc1C(=O)O` [Compound 43], for which, in experiment [1], the IC50 is above 10 µM and the inhibition at 10 µM was found to be 34.9%.
Take `C/C(=C\c1ccc2ccccc2c1)C(=O)Nc1ccc(F)cc1C(=O)O` [Compound 42]: the “improvement in potency for inhibition of DHODH vs. 24” value in experiment [1] (42 vs. 24) is reported as 1 fold. The inhibition at 10 µM in experiment [1] stood at 90%.
On to `C/C(=C\c1cc2ccccc2n1C)C(=O)Nc1ccccc1C(=O)O` [Compound 32, (E)-2-(2-Methyl-3-(1-methyl-1H-indol-2-yl)acrylamido)benzoic acid], for which, in experiment [1], the IC50 turned out to be 0.317 ± 0.008 µM, the inhibition at 10 µM was 84.3% and the “potency loss relative to naphthyl compound 24” value is 4 fold.
Consider `C/C(=C\c1ccc2ccccc2c1)C(=O)Nc1ccc(C)cc1C(=O)O` [Compound 46], for which, in experiment [1], the IC50 amounted to 0.688 ± 0.006 µM and the inhibition at 10 µM turned out to be 82.9%.
Turning to `C/C(=C\c1ccc2c(Cl)cccc2c1)C(=O)Nc1ccccc1C(=O)O` [Compound 27], in experiment [1], the IC50 is 0.256 ± 0.009 µM and the inhibition at 10 µM turned out to be 96.8%.
Turning to `C/C(=C\c1ccc2ccccc2c1F)C(=O)Nc1ccccc1C(=O)O` [Compound 28], in experiment [1], the IC50 was 0.057 ± 0.002 µM and the inhibition at 10 µM stood at 89.3%.
For the compound `C/C(=C\c1ccc2ccccc2c1)C(=O)Nc1ccccc1C(=O)O` [Compound 24], in experiment [1], the IC50 was 0.075 ± 0.002 µM and the inhibition at 10 µM is 93.9%.
Regarding `C/C(=C\c1ccc(-c2ccccc2)cc1)C(=O)Nc1ccccc1C(=O)O` [Compound 33], in experiment [1], the IC50 came to 0.626 ± 0.013 µM and the inhibition at 10 µM was determined as 89.8%.
Turning to `C/C(=C\c1ccc2ccccc2c1)C(=O)Nc1ccncc1C(=O)O` [Compound 50, (E)-4-(2-Methyl-3-(naphthalen-2-yl)acrylamido)nicotinic acid], in experiment [1], half-maximal inhibition (IC50) required 1.691 ± 0.014 µM and the inhibition at 10 µM is 74.1%.
On the same counts, the results for `C/C(=C\c1ccc(C)c(C)c1)C(=O)Nc1ccccc1C(=O)O` [Compound 16] are 0.394 ± 0.004 µM and 92.9%.
The corresponding values for `C/C(=C\c1ccc2c(c1)CCCC2)C(=O)Nc1ccccc1C(=O)O` [Compound 23] are 0.115 ± 0.001 µM and 85.2%.
With `C/C(=C\c1ccc2ccccc2c1Br)C(=O)Nc1ccc(F)cc1C(=O)O` [Compound 55], the inhibition at 10 µM in experiment [1] was 98.6%.
As to `C/C(=C\c1ccc2c(c1)CCC2)C(=O)Nc1ccccc1C(=O)O` [Compound 22], in experiment [1], the IC50 was 0.252 ± 0.017 µM and the inhibition at 10 µM stood at 86.9%.
The corresponding values for `COc1ccc(/C=C(\C)C(=O)Nc2ccccc2C(=O)O)cc1` [Compound 14] are 0.561 ± 0.014 µM and 88.7%.
Consider `COc1ccc2cc(/C=C(\C)C(=O)Nc3ccccc3C(=O)O)ccc2c1` [Compound 25], for which, in experiment [1], half-maximal inhibition (IC50) required 0.129 ± 0.008 µM and the inhibition at 10 µM was determined as 88.2%.
On the same counts, the results for `C/C(=C\c1ccc(C(F)(F)F)nc1)C(=O)Nc1ccccc1C(=O)O` [Compound 13] are 6.11 ± 0.102 µM and 69.3%.
The corresponding values for `C/C(=C\c1ccc2ccccc2c1)C(=O)Nc1ccc(Cl)cc1C(=O)O` [Compound 44] are 0.623 ± 0.001 µM and 83%.
On the same counts, the results for `O=C(/C=C/c1ccc2ccccc2c1)Nc1ccccc1C(=O)O` [Compound 38] are 0.712 ± 0.012 µM and 87.5%.
Consider `C/C(=C\c1ccc2ccccc2c1F)C(=O)Nc1ccc(F)cc1C(=O)O` [Compound 53], for which the inhibition at 10 µM in experiment [1] turned out to be 98%.
For `C/C(=C\c1ccc(Cl)c(Cl)c1)C(=O)Nc1ccccc1C(=O)O` [Compound 19], in experiment [1], 0.529 ± 0.024 µM corresponded to half-maximal inhibition (IC50) and the inhibition at 10 µM came to 91.7%.
With `C/C(=C\c1cccc(Oc2ccccc2)c1)C(=O)Nc1ccccc1C(=O)O` [Compound 35], in experiment [1], half-maximal inhibition (IC50) was put at 0.597 ± 0.006 µM and the inhibition at 10 µM stood at 89.5%.
On the same counts, the results for `O=C(Nc1ccccc1C(=O)O)/C(Cl)=C/c1ccc2ccccc2c1` [Compound 39] are 0.061 ± 0.001 µM and 88.6%.
The corresponding values for `C/C(=C\c1ccc(C(F)(F)F)cc1)C(=O)Nc1ccccc1C(=O)O` [Compound 12] are 1.04 ± 0.04 µM and 82.3%.
On the same counts, the results for `C/C(=C\c1ccc(C)c(Cl)c1)C(=O)Nc1ccccc1C(=O)O` [Compound 17] are 0.384 ± 0.016 µM and 91%.
As for `C/C(=C\c1ccc2ccccc2c1Cl)C(=O)Nc1ccccc1C(=O)O` [Compound 29], in experiment [1], 0.078 ± 0.003 µM corresponded to half-maximal inhibition (IC50) and the inhibition at 10 µM was found to be 96.4%.
On the same counts, the results for `COc1ccc(/C=C(\C)C(=O)Nc2ccccc2C(=O)O)cc1OC` [Compound 20] are 0.612 ± 0.011 µM and 91.5%.
The corresponding values for `C/C(=C\c1ccc(Cl)c(C(F)(F)F)c1)C(=O)Nc1ccccc1C(=O)O` [Compound 18] are 0.894 ± 0.063 µM and 84.6%.
`C/C(=C\c1ccc2ccccc2c1)C(=O)Nc1sccc1C(=O)O` [Compound 49]: in experiment [1], inhibition was half-maximal at 2.13 ± 0.11 µM (IC50) and the inhibition at 10 µM was determined as 79.3%.
For the compound `CC/C(=C\c1ccc2ccccc2c1)C(=O)Nc1ccccc1C(=O)O` [Compound 41], in experiment [1], half-maximal inhibition (IC50) was put at 0.606 ± 0.031 µM and the inhibition at 10 µM was 82.8%.
With `C/C(=C\c1ccccc1)C(=O)Nc1ccccc1C(=O)O` [Compound 11], in experiment [1], the inhibition at 10 µM was 85.6%.
`C/C(=C\c1ccc(C(C)(C)C)cc1)C(=O)Nc1ccccc1C(=O)O` [Compound 15]: in experiment [1], the IC50 was found to be 0.836 ± 0.021 µM and the inhibition at 10 µM came to 86.6%.
The corresponding values for `C/C(=C\c1cc(Cl)cc(Cl)c1)C(=O)Nc1ccccc1C(=O)O` [Compound 21] are 0.724 ± 0.028 µM and 89.4%.
Regarding `O=C(Nc1ccccc1C(=O)O)/C(Br)=C/c1ccc2ccccc2c1` [Compound 40], in experiment [1], the IC50 came out at 0.085 ± 0.004 µM and the inhibition at 10 µM was 88.6%.
